The results in this text go back to ChEMBL document CHEMBL2385079, “Design, synthesis and pharmacological characterization of analogs of 2-aminoethyl diphenylborinate (2-APB), a known store-operated calcium channel blocker, for inhibition of TRPV6-mediated calcium transport” (Bioorg Med Chem, 2013).

The target in data set [1] is T1, ORAI 1/2/3 (Homo sapiens, UniProt Q96D31+Q96SN7+Q9BRQ5). Kind of data set: Inhibition of ORAl1/2/3 in HEK293 cells assessed as inhibition of Ca2+ influx after 10 mins by FLIPR assay in presence of thapsigargin. Format: cell-based. A digest of the protocol:
(§1)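 Untransfected HEK293 cells plated at 40,000 cells/well, used after 36 h and loaded 1 h at 37 °C with Calcium-5 dye in nominally Ca2+-free modified Krebs buffer (117 mM NaCl, 4.8 mM KCl, 1 mM MgCl2, 10 mM HEPES). After a 50 s baseline, compound is added together with 1 µM thapsigargin for 10 min. Ca2+ or Cd2+ is then added, and the rate of fluorescence rise is read by FLIPR Tetra (ex 470–495, em 515–575 nm). IC50 is the mean of six experiments.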

The target of data set [2] is T2, Transient receptor potential cation channel subfamily V member 6 (Homo sapiens, UniProt Q9H1D0).
T2 sequence (Q9H1D0 whole entry): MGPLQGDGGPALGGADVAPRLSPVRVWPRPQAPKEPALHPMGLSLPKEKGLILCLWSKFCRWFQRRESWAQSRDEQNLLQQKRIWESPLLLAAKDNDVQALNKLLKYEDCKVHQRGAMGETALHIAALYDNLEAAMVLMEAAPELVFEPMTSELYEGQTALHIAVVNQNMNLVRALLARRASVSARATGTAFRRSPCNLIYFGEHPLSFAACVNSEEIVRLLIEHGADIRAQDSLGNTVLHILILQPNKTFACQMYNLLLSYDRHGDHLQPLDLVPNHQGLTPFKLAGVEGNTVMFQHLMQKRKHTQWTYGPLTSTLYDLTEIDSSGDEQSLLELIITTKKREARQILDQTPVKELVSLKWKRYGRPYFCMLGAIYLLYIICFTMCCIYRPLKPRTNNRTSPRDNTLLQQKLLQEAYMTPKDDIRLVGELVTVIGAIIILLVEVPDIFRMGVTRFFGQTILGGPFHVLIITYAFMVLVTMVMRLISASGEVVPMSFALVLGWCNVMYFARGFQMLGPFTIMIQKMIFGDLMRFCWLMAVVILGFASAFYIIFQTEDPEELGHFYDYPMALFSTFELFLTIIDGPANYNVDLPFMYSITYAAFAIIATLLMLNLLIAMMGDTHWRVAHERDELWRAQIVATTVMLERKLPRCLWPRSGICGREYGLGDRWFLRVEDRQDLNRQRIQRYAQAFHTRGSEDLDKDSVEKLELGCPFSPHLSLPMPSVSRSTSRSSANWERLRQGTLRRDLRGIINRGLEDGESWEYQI
Nature of the data set: Inhibition of human TRPV6 transfected in HEK293 cells assessed as inhibition of Cd2+ influx after 5 mins by FLIPR assay. Format: cell-based. A digest of the protocol:
(§2)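 HEK293 clone stably expressing RFP-tagged hTRPV6, made by Lipofectamine transfection, G418 selection and picking of red-fluorescent single-cell colonies. Cells plated at 40,000/well and used after 36 h, then loaded 1 h at 37 °C with Calcium-5 in nominally Ca2+-free Krebs buffer. After a 50 s baseline, compound is given for 5 min. Then 2 mM CaCl2 or 50 µM CdCl2 is added, and the initial rate of fluorescence increase is read by FLIPR Tetra. IC50 is the average of six independent experiments.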

For data set [3], the target named is T2, Transient receptor potential cation channel subfamily V member 6. Nature of the data set: Inhibition of human TRPV6 transfected in HEK293 cells assessed as inhibition of Ca2+ influx after 5 mins by FLIPR assay. The data set is classed as cell-based. A digest of the protocol: as §2
Data set [4] in a line: Stability of the compound in CHCl3 by NMR analysis. The data set is classed as physicochemical.
For data set [5], the target named is T1, ORAI 1/2/3. Kind of data set: Inhibition of ORAl1/2/3 in HEK293 cells assessed as inhibition of Cd2+ influx after 10 mins by FLIPR assay in presence of thapsigargin. The data set is classed as cell-based. The method, boiled down: as §1
The target of data set [6] is T3, Transient receptor potential cation channel subfamily V member 6 (Homo sapiens) (UniProt Q9H1D0).
T3 sequence (whole entry): T2 sequence (Q9H1D0 whole entry)
Nature of the data set: Ratio of 2-APB IC50 to compound IC50 for human TRPV6.

In data set [7] the target is T2, Transient receptor potential cation channel subfamily V member 6. Nature of the data set: Inhibition of human TRPV6 transfected in HEK293 cells. The data set is classed as cell-based. A digest of the protocol: as §2
The target of data set [8] is T1, ORAI 1/2/3. Kind of data set: Inhibition of ORAl1/2/3 in HEK293 cells assessed as inhibition of Cd2+ influx up to 500 uM after 10 mins by FLIPR assay in presence of thapsigargin. The data set is classed as cell-based. A digest of the protocol:
as §1

The target in data set [9] is T1, ORAI 1/2/3. Kind of data set: Inhibition of ORAl1/2/3 in HEK293 cells assessed as inhibition of Ca2+ influx up to 500 uM after 10 mins by FLIPR assay in presence of thapsigargin. The data set is classed as cell-based. A digest of the protocol:
as §1

Data set [10] addresses T3, Transient receptor potential cation channel subfamily V member 6 (Homo sapiens). Nature of the data set: Inhibition of human TRPV6 transfected in HEK293 cells assessed as inhibition of Cd2+ influx up to 500 uM after 5 mins by FLIPR assay. Format: cell-based. The method, boiled down:
as §2

The target is the same in data set [11]. Kind of data set: Inhibition of human TRPV6 transfected in HEK293 cells assessed as inhibition of Ca2+ influx up to 500 uM after 5 mins by FLIPR assay. Format: cell-based. The method, boiled down: as §2
The test system of data set [12] is HEK293. Nature of the data set: Selectivity ratio of IC50 for ORAl1/2/3 in HEK293 cells to IC50 for human TRPV6 transfected in HEK293 cells. The data set is classed as cell-based.

The source made the active and inactive calls. No cut-off for these calls is given here.

Consider `O=C1C[NH2+][B-](c2ccccc2)(c2ccccc2)O1`, for which the IC50 (as a rule, the point on the concentration scale where inhibition reaches its midpoint) in data set [1] turned out to be 38.6 µM; in data set [2], 30.6 µM; in data set [3], 12.9 µM; in data set [5], 11 µM. Further, the Stability result in data set [4] is “Stable”.
`O=C1O[B-](c2ccccc2)(c2ccccc2)[NH2+][C@H]1CO`: the IC50 in data set [1] is 40.5 µM; in data set [2], 20.2 µM; in data set [3] it was 36.6 µM; in [5], 9.8 µM. Besides, the Stability result in data set [4] is reported as “Stable”.
Consider `Ic1ccc([B-]2(c3ccccc3)[NH2+]CCO2)cc1` (configuration not stated), for which the IC50 in data set [1] came out at 2.8 µM; in [2] it was 5.2 µM; in [3] it was 5.4 µM; in data set [5] it was 7.2 µM. In data set [6], the Ratio IC50 is 4.
`c1ccc([B-]2(c3ccccc3)[NH2+]CCO2)cc1`: the concentration for half-maximal inhibition (IC50) in [1] is 22.9 µM; in data set [2] it was 24.5 µM; in data set [3], 20.7 µM; in [7], 22 µM; in data set [5] it was 11.9 µM.
Take `c1ccc([B-]2(c3cccnc3)[NH2+]CCO2)cc1` (configuration not stated): the inhibition entry in data set [8], in data set [9], in data set [10] and in data set [11] was “inactive” in each case.
Take `c1ccc([B-]2(c3ccccc3)Oc3cccc4ccc[n+]2c34)cc1`: the inhibition result in [8], in [9], in data set [10] and in data set [11] was “inactive” in each case.
Turning to `OB(O)c1ccccc1`, the inhibition result in data set [8], in data set [9], in [10] and in [11] was “inactive” throughout.
`Cc1ccc([B-]2(c3ccccc3)[NH2+]CCO2)s1` (configuration not stated): the IC50 in data set [1] worked out at 30.9 µM; in data set [2], 10 µM; in data set [3], 12.3 µM; in data set [5], 25.2 µM. The Ratio IC50 in data set [12] was 2.5.
